PMC4233149 (Clinical cancer research : an official journal of the …, 2014)
“And” between values parts separate entries of the source, which are not always exact repeats. Equal values may be shown once.

Legend:
[1] = system: pThr246 PRAS40; assay: PD biomarker in platelet-rich plasma; assay type: in vivo, human; conditions: 60mg QOD, PRP, 48h
Method in brief: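 Platelet-rich plasma was collected at baseline and at 3, 6, 24 and 48h on oral 60mg QOD dosing. pThr246 PRAS40 was measured by MSD electrochemiluminescence assay validated to Good Clinical Practice standards. Values were expressed as percent of individual baseline, averaged per timepoint, and compared with baseline by paired t-test.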

[2] = Phase I safety and tolerability, alternate day; assay type: in vivo, human; conditions: 60mg QOD
Method in brief: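 Patients took 60mg tablets fasted, QOD in 28-day cycles, in expansion cohorts (CRPC, ovarian, MRI). Safety was checked at baseline, cycle 1 days 1, 2, 7, 15, 21, 27 and 28, weekly in cycle 2, then monthly. Glucose was monitored. Serum C-peptide and whole-blood HbA1c were measured at baseline and monthly. AEs were graded by CTCAE v3.0.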

[3] = Solubility; assay type: physicochemical; conditions: across physiological pH ranges
[4] = observed in the earlier QOD dose-escalation study; cited from earlier work
[5] = system: pSer473 AKT; assay: PD biomarker in platelet-rich plasma; assay type: in vivo, human; conditions: PRP
[6] = Plasma pharmacokinetics, QOD schedule; assay type: in vivo, human; conditions: 60mg QOD
[7] = system: pSer9 GSK3β; assay: PD biomarker in platelet-rich plasma; assay type: in vivo, human; conditions: PRP; for mean pSer9 GSK3β signal, % of baseline levels: 200mg QW, n=11
[8] = system: pSer473 AKT; assay: PD biomarker in paired tumor biopsies; assay type: in vivo, human
Method in brief: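 Paired tumor biopsies were taken before and on treatment (oral QW or 60mg QOD). pSer473 AKT was quantified by MSD electrochemiluminescence assay validated to Good Clinical Practice standards. Levels were expressed as percent of each patient's baseline.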

[9] = system: advanced solid tumors; assay: Multiparametric functional MRI; assay type: in vivo, human; conditions: 60mg QOD, one patient with ADC response
Method in brief: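 Oral dosing at 60mg QOD to fasted patients in 28-day cycles. Imaging on a 1.5T MR system used DCE-MRI, DWI, 1H-MRS and ISW-MRI. Median Ktrans, ADC, tCho/water ratio and R2* were analysed. Four scans per patient: two pre-treatment (reproducibility cohort), then cycle 1 day 7±1 and day 21±4.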

[10] = read-out: mean Cmax of the no-observed-adverse-effect-level (NOAEL) dose; dogs, preclinical toxicology studies; cited from earlier work
[11] = system: pSer473 AKT; conditions: cited from earlier work
[12] = system: advanced solid tumors; assay: Tumor response; assay type: in vivo, human
Method in brief: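 Radiological disease status was assessed by RECIST 1.1 at baseline and every 8 weeks during oral weekly dosing.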

[13] = Permeability; assay type: physicochemical; conditions: across physiological pH ranges

NC1(c2ccc(-c3nc4ccn5c(=O)[nH]nc5c4cc3-c3ccccc3)cc2)CCC1 [MK-2206]
mean pThr246 PRAS40 levels, % of baseline levels [1]: 91.4% | mean pThr246 PRAS40 levels, % of baseline levels ([1]; one outlier removed (28 patients), p=0.0019): 81.9% | C-peptide level increase during first cycle (range) [2]: 2.7% to 495.5 | time for DLTs to resolve to baseline levels after drug interruption [2]: 1-2 weeks | end of cycle 1 HbA1c values ([2]; 2 patients with baseline levels ≤6.5%): 7.3% and 8.3% | patients with increased C-peptide levels during first cycle ([2]; 23/27): 85.2% | patients with HbA1c levels of ≤6.5% at baseline and end of cycle 1 ([2]; 25/29): 86.2% | elevated blood glucose levels, patients ([2]; 27/38): 71.1% | tolerability ([2]; 38 patients): generally well tolerated | G3 hyperglycemia, patients ([2]; following first cycle, 1/38): 2.6% | G1-2 hyperglycemia, patients ([2]; following first cycle, 3/38): 7.9% | solubility [3]: relatively low solubility | half-life [4]: 60 to 80 h | overall mean decrease of pSer473 AKT levels ([5]; 60mg QOD): 55.3% | time of maximum inhibition of pSer473 AKT post-MK-2206 ([5]; 60mg QOD): 6 h | mean pSer473 AKT signal, % of baseline levels ([5]; 60mg QOD, 3h, 29 patients): 36.3% | mean pSer473 AKT signal, % of baseline levels ([5]; 60mg QOD, 6h, 29 patients): 27.9% | mean pSer473 AKT signal, % of baseline levels ([5]; 60mg QOD, 24h, 29 patients): 44.0% | mean pSer473 AKT signal, % of baseline levels ([5]; 60mg QOD, 48h, 29 patients): 70.6% | mean pSer473 AKT levels, % of baseline levels ([5]; 60mg QOD, 48h, one outlier removed (28 patients), p=0.0004): 60.1% | time of maximal suppression of pSer473 AKT and its substrate pSer9 GSK3β ([5]; 150mg QW, breast cancer patient): 24 h | mean pSer473 AKT signal, % of baseline levels ([5]; 200mg QW, 24h, n=11): 19.8% | mean pSer473 AKT signal, % of baseline levels ([5]; 200mg QW, 48h, n=11): 30.6% | mean pSer473 AKT signal, % of baseline levels ([5]; 200mg QW, 96h, n=11): 51.7% | mean pSer473 AKT signal, % of baseline levels ([5]; 200mg QW, 168h, n=11): 97.4% | duration of initial suppression of pSer473 AKT phosphorylation signal ([5]; QW MTD): at least 96 h | accumulation ratio AUClast day:AUCfirst day [6]: 3.3 | time of maximum suppression of pSer9 GSK3β post-MK-2206 ([7]; 60mg QOD): 6 h | mean pSer9 GSK3β levels, % of baseline levels ([7]; 60mg QOD, 3h): 76.8% | mean pSer9 GSK3β levels, % of baseline levels ([7]; 60mg QOD, 6h): 67.5% | mean pSer9 GSK3β levels, % of baseline levels ([7]; 60mg QOD, 24h): 102.9% | mean pSer9 GSK3β signal, % of baseline levels ([7]; 24h): 65.0% | mean pSer9 GSK3β signal, % of baseline levels ([7]; 48h): 82.3% | mean pSer9 GSK3β signal, % of baseline levels ([7]; 96h): 91.4% | mean pSer9 GSK3β signal, % of baseline levels ([7]; 168h): 117.2% | pSer473 AKT levels, % of baseline levels (range) ([8]; 60mg QOD, 3 patients): 45.3-56.2% | mean pSer473 AKT levels, % of baseline levels ([8]; 60mg QOD, 3 patients, p=0.004): 50.1% | pSer473 AKT signal, % of baseline levels (range) ([8]; 200mg QW, 5 patients): 37.5-60.3% | pSer473 AKT signal, % of baseline levels ([8]; 200mg QW, 5 patients, p=0.0003): 50.0% | reduction in K^trans [9]: 20% | Cmax [10]: 365 nM | concentration required for 70% inhibition of pSer473 AKT in whole blood ([11]; level identified in preclinical models as associated with antitumor activity): 57 nmol/L | prespecified PK target for 70% inhibition of pAKT ([11]; plasma concentration target): 56.8 nM | reduction in RECIST measurements of target lesions ([12]; 150mg QW, 8 weeks, one patient with ER/PR positive, HER2 negative metastatic breast cancer, PIK3CA exon 20 mutation): 22% | total time on treatment ([12]; 150mg QW, breast cancer patient, before disease progression): 24 weeks | CA15-3 level after treatment ([12]; 150mg QW, breast cancer patient, from 6853U/ml): 4399 U/ml | reduction in CA15-3 ([12]; 150mg QW, same breast cancer patient): ~36% | duration of RECIST SD (range) ([12]; two patients with CRPC): 6.5-7.5 months | permeability [13]: high permeability
